Source: ChEMBL document CHEMBL1154667, “Synthesis of 3beta, 7alpha, 11alpha-trihydroxy-pregn-21-benzylidene-5-en-20-one derivatives and their cytotoxic activities” (2009)

assay: Cytotoxicity against human EC109 cells at 50 ug/ml after 48 hrs by MTT assay; assay type: functional; details: ECa-109, 48 h
Method in brief: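 EC109 cells grown in RPMI-1640 with 10% fetal calf serum, penicillin and streptomycin at 37 °C in 5% CO2. Seeded at 7000 cells/well; compound diluted in medium added next day for 48 h. MTT (0.5 mg/mL in PBS) then added for a further 4 h, formazan dissolved in DMSO, absorbance read at 570 nm.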

Row | SMILES | inhibition at 50 µg/mL
1 | C[C@]12C[C@@H](O)[C@H]3[C@@H]([C@H](O)C=C4C[C@@H](O)CC[C@@]43C)[C@@H]1CC[C@@H]2C(=O)/C=C/c1ccc(F)cc1 | 76.8%
2 | COc1ccc(/C=C/C(=O)[C@H]2CC[C@H]3[C@H]4[C@H]([C@H](O)C[C@]23C)[C@@]2(C)CC[C@H](O)CC2=C[C@H]4O)cc1 | 55.3%
3 | C[C@]12C[C@@H](O)[C@H]3[C@@H]([C@H](O)C=C4C[C@@H](O)CC[C@@]43C)[C@@H]1CC[C@@H]2C(=O)/C=C/c1cccc([N+](=O)[O-])c1 | 72.4%
4 | C[C@]12C[C@@H](O)[C@H]3[C@@H]([C@H](O)C=C4C[C@@H](O)CC[C@@]43C)[C@@H]1CC[C@@H]2C(=O)/C=C/c1ccc(Cl)cc1 | 80.2%
5 | C[C@]12C[C@@H](O)[C@H]3[C@@H]([C@H](O)C=C4C[C@@H](O)CC[C@@]43C)[C@@H]1CC[C@@H]2C(=O)/C=C/c1cccc(Cl)c1 | 76.4%
6 | COc1ccccc1/C=C/C(=O)[C@H]1CC[C@H]2[C@H]3[C@H]([C@H](O)C[C@]12C)[C@@]1(C)CC[C@H](O)CC1=C[C@H]3O | 47.4%
7 | C[C@]12C[C@@H](O)[C@H]3[C@@H]([C@H](O)C=C4C[C@@H](O)CC[C@@]43C)[C@@H]1CC[C@@H]2C(=O)/C=C/c1ccc(N)cc1 | 50.2%
8 | COc1cc(OC)c(/C=C/C(=O)[C@H]2CC[C@H]3[C@H]4[C@H]([C@H](O)C[C@]23C)[C@@]2(C)CC[C@H](O)CC2=C[C@H]4O)c(OC)c1 | 35.3%
9 | CC(=O)[C@H]1CC[C@H]2[C@H]3[C@H]([C@H](O)C[C@]12C)[C@@]1(C)CC[C@H](O)CC1=C[C@H]3O | 21.7%
10 | C[C@]12C[C@@H](O)[C@H]3[C@@H]([C@H](O)C=C4C[C@@H](O)CC[C@@]43C)[C@@H]1CC[C@@H]2C(=O)/C=C/c1ccc(O)cc1 | 45.7%
11 | C[C@]12C[C@@H](O)[C@H]3[C@@H]([C@H](O)C=C4C[C@@H](O)CC[C@@]43C)[C@@H]1CC[C@@H]2C(=O)/C=C/c1ccccc1 | 59.8%
12 | CN(C)c1ccc(/C=C/C(=O)[C@H]2CC[C@H]3[C@H]4[C@H]([C@H](O)C[C@]23C)[C@@]2(C)CC[C@H](O)CC2=C[C@H]4O)cc1 | 39%
13 | C=C1C(=O)[C@]23[C@H](O)[C@H]1CC[C@H]2[C@@]12CO[C@]3(O)[C@@H](O)[C@@H]1C(C)(C)CC[C@@H]2O [ORIDONIN] | 94.7%
14 | CC(=O)[C@H]1CC[C@H]2[C@@H]3CC=C4C[C@@H](O)CC[C@]4(C)[C@H]3CC[C@]12C [PREGNENOLONE] | 13.6%
